Data from ChEMBL document CHEMBL1629649, “Multiple regulatory pathways associated with high-level ciprofloxacin and multidrug resistance in Salmonella enterica serovar enteritidis: involvement of RamA and other global regulators” (2009).
Converted amounts (≈) assume the structure as drawn.

Tests used:
Format in all cases: functional, Salmonella enterica subsp. enterica serovar Enteritidis
[1] = tested on: Salmonella enteritidis; assay: Antimicrobial activity against marA::aph-deficient ciprofloxacin-resistant Salmonella enterica serovar enteritidis isolate 104-cip harboring gyrA D87Y,S83F mutant gene by Etest
Summary of the method: (§1)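 Deletions (acrB, marA, soxS or ramA) were moved from SL1344 mutants into the isolates by P22 phage transduction. Transductants were selected on LB agar with 50 µg/ml kanamycin, and insertion of the kanamycin resistance gene was confirmed by PCR. MICs were then determined by Etest.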

[2] = tested on: Salmonella enteritidis; assay: Antimicrobial activity against Salmonella enterica serovar enteritidis isolate 5408 harboring gyrA gene by Etest
[3] = tested on: Salmonella enteritidis; assay: Antimicrobial activity against acrB::aph-deficient Salmonella enterica serovar enteritidis isolate 5408 harboring gyrA D87Y mutant gene by Etest; summary of the method: as §1
[4] = tested on: Salmonella enteritidis; assay: Antimicrobial activity against ciprofloxacin-resistant Salmonella enterica serovar enteritidis isolate 5408-cip harboring gyrA gene, gyrB E466D, parE V461G mutant gene by Etest
Summary of the method: (§2)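 Wild-type alleles of the target genes were carried on plasmids and introduced into the ciprofloxacin-selected mutants by electrotransformation. Transformants were selected on LB agar with 50 µg/ml kanamycin at 37°C overnight. Quinolone MICs of the transformants were read by Etest strips alongside those of the parent and mutant strains.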

[5] = tested on: Salmonella enteritidis; assay: Antimicrobial activity against ciprofloxacin-resistant Salmonella enterica serovar enteritidis isolate 5408-cip harboring gyrB gene gyrA D87Y, parE V461G mutant gene by Etest; summary of the method: as §2
[6] = tested on: Salmonella enteritidis; assay: Antimicrobial activity against ciprofloxacin-resistant Salmonella enterica serovar enteritidis isolate 5408-cip harboring parE gene gyrA D87Y, gyrB E466D mutant gene by Etest; summary of the method: as §2
[7] = tested on: Salmonella enteritidis; assay: Antimicrobial activity against acrB::aph-deficient ciprofloxacin-resistant Salmonella enterica serovar enteritidis isolate 5408-cip harboring gyrA D87Y, gyrB E466D, parE V461G mutant gene by Etest; summary of the method: as §1
[8] = tested on: Salmonella enteritidis; assay: Antimicrobial activity against ramA::aph-deficient ciprofloxacin-resistant Salmonella enterica serovar enteritidis isolate 5408-cip harboring gyrA D87Y, gyrB E466D, parE V461G mutant gene by Etest; summary of the method: as §1
[9] = tested on: Salmonella enteritidis; assay: Antimicrobial activity against Salmonella enterica serovar enteritidis isolate CUH48 by Etest
[10] = tested on: Salmonella enteritidis; assay: Antimicrobial activity against Salmonella enterica serovar enteritidis isolate CUH52 by Etest
[11] = tested on: Salmonella enteritidis; assay: Antimicrobial activity against Salmonella enterica serovar enteritidis isolate NCTC 13349 by Etest
[12] = tested on: Salmonella enteritidis; assay: Antimicrobial activity against Salmonella enterica serovar enteritidis isolate 54 harboring gyrA D87Y mutant gene by Etest
[13] = tested on: Salmonella enteritidis; assay: Antimicrobial activity against Salmonella enterica serovar enteritidis isolate 58 harboring gyrA D87Y mutant gene by Etest
[14] = tested on: Salmonella enteritidis; assay: Antimicrobial activity against Salmonella enterica serovar enteritidis isolate 51 harboring gyrA D87Y mutant gene by Etest
[15] = tested on: Salmonella enteritidis; assay: Antimicrobial activity against Salmonella enterica serovar enteritidis isolate CUH60 harboring gyrA D87Y mutant gene by Etest
[16] = tested on: Salmonella enteritidis; assay: Antimicrobial activity against Salmonella enterica serovar enteritidis isolate 4931 harboring gyrA D87Y mutant gene by Etest
[17] = tested on: Salmonella enteritidis; assay: Antimicrobial activity against Salmonella enterica serovar enteritidis isolate 104 harboring gyrA D87Y mutant gene by Etest
[18] = tested on: Salmonella enteritidis; assay: Antimicrobial activity against ciprofloxacin-resistant Salmonella enterica serovar enteritidis isolate 5408-cip harboring gyrA D87Y, gyrB E466D, parE V461G mutant gene by Etest
[19] = tested on: Salmonella enteritidis; assay: Antimicrobial activity against Salmonella enterica serovar enteritidis isolate 5408 harboring gyrA D87Y mutant gene by Etest
[20] = tested on: Salmonella enteritidis; assay: Antimicrobial activity against Salmonella enterica serovar enteritidis isolate 104-cip harboring gyrA D87Y,S83F mutant gene by Etest
[21] = tested on: Salmonella enteritidis; assay: Antimicrobial activity against acrB::aph-deficient Salmonella enterica serovar enteritidis isolate 51 harboring gyrA D87Y mutant gene by Etest; summary of the method: as §1
[22] = tested on: Salmonella enteritidis; assay: Antimicrobial activity against acrB::aph-deficient Salmonella enterica serovar enteritidis isolate CUH60 harboring gyrA D87Y mutant gene by Etest; summary of the method: as §1
[23] = tested on: Salmonella enteritidis; assay: Antimicrobial activity against acrB::aph-deficient Salmonella enterica serovar enteritidis isolate 4931 harboring gyrA D87Y mutant gene by Etest; summary of the method: as §1
[24] = tested on: Salmonella enteritidis; assay: Antimicrobial activity against Salmonella enterica serovar enteritidis isolate 104 harboring gyrA gene by Etest
[25] = tested on: Salmonella enteritidis; assay: Antimicrobial activity against acrB::aph-deficient Salmonella enterica serovar enteritidis isolate 104 harboring gyrA D87Y mutant gene by Etest; summary of the method: as §1
[26] = tested on: Salmonella enteritidis; assay: Antimicrobial activity against ciprofloxacin-resistant Salmonella enterica serovar enteritidis isolate 104-cip harboring gyrA gene by Etest; summary of the method: as §2
[27] = tested on: Salmonella enteritidis; assay: Antimicrobial activity against acrB::aph-deficient ciprofloxacin-resistant Salmonella enterica serovar enteritidis isolate 104-cip harboring gyrA D87Y,S83F mutant gene by Etest; summary of the method: as §1
[28] = tested on: Salmonella enteritidis; assay: Antimicrobial activity against soxS::aph-deficient ciprofloxacin-resistant Salmonella enterica serovar enteritidis isolate 104-cip harboring gyrA D87Y,S83F mutant gene by Etest; summary of the method: as §1

CCn1cc(C(=O)O)c(=O)c2ccc(C)nc21 [NALIDIXIC ACID]
MIC [1]: > 256 µg/mL | MIC [2]: 4 µg/mL (≈ 17.2 µM) | MIC [3]: 32 µg/mL (≈ 138 µM) | MIC [4]: > 256 µg/mL | MIC [5]: > 256 µg/mL | MIC [6]: > 256 µg/mL | MIC [7]: > 256 µg/mL | MIC [8]: > 256 µg/mL | MIC [9]: 6 µg/mL (≈ 25.8 µM) | MIC [10]: 3 µg/mL (≈ 12.9 µM) | MIC [11]: 8 µg/mL (≈ 34.4 µM) | MIC [12]: > 256 µg/mL | MIC [13]: > 256 µg/mL | MIC [14]: > 256 µg/mL | MIC [15]: > 256 µg/mL | MIC [16]: > 256 µg/mL | MIC [17]: > 256 µg/mL | MIC [18]: > 256 µg/mL | MIC [19]: > 256 µg/mL | MIC [20]: > 256 µg/mL | MIC [21]: 32 µg/mL (≈ 138 µM) | MIC [22]: 24 µg/mL (≈ 103 µM) | MIC [23]: 32 µg/mL (≈ 138 µM) | MIC [24]: 4 µg/mL (≈ 17.2 µM) | MIC [25]: 32 µg/mL (≈ 138 µM) | MIC [26]: 8 µg/mL (≈ 34.4 µM) | MIC [27]: > 256 µg/mL | MIC [28]: > 256 µg/mL

CC1(C)S[C@@H]2[C@H](NC(=O)[C@H](N)c3ccccc3)C(=O)N2[C@H]1C(=O)O [AMPICILLIN]
MIC [1]: 1.5 µg/mL (≈ 4.29 µM) | MIC [7]: 0.094 µg/mL (≈ 0.269 µM) | MIC [8]: 1 µg/mL (≈ 2.86 µM) | MIC [17]: 1 µg/mL (≈ 2.86 µM) | MIC [18]: 4 µg/mL (≈ 11.4 µM) | MIC [19]: 1 µg/mL (≈ 2.86 µM) | MIC [20]: 16 µg/mL (≈ 45.8 µM) | MIC [27]: 0.125 µg/mL (≈ 0.358 µM) | MIC [28]: 0.5 µg/mL (≈ 1.43 µM)

O=C(N[C@H](CO)[C@H](O)c1ccc([N+](=O)[O-])cc1)C(Cl)Cl [CHLORAMPHENICOL]
MIC [1]: 3 µg/mL (≈ 9.28 µM) | MIC [7]: 0.5 µg/mL (≈ 1.55 µM) | MIC [8]: 3 µg/mL (≈ 9.28 µM) | MIC [17]: 2 µg/mL (≈ 6.19 µM) | MIC [18]: 16 µg/mL (≈ 49.5 µM) | MIC [19]: 3 µg/mL (≈ 9.28 µM) | MIC [20]: 96 µg/mL (≈ 297 µM) | MIC [27]: 0.75 µg/mL (≈ 2.32 µM) | MIC [28]: 1.5 µg/mL (≈ 4.64 µM)
